Laboratory results: ChEMBL document CHEMBL1142230, “Small-molecule activators of RNase L with broad-spectrum antiviral activity” (Proc Natl Acad Sci U S A, 2007)
One block for each compound: values may come before it. Active and inactive are the calls of the source. The rule behind the calls is not given here.

What was measured:
[1] = target: T1, 2-5A-dependent ribonuclease (Homo sapiens) (UniProt Q05823); experiment: Induction of dimerization of human RNaseL at 0.06 to 0.25 uM assessed by Western blotting
T1 sequence (whole entry): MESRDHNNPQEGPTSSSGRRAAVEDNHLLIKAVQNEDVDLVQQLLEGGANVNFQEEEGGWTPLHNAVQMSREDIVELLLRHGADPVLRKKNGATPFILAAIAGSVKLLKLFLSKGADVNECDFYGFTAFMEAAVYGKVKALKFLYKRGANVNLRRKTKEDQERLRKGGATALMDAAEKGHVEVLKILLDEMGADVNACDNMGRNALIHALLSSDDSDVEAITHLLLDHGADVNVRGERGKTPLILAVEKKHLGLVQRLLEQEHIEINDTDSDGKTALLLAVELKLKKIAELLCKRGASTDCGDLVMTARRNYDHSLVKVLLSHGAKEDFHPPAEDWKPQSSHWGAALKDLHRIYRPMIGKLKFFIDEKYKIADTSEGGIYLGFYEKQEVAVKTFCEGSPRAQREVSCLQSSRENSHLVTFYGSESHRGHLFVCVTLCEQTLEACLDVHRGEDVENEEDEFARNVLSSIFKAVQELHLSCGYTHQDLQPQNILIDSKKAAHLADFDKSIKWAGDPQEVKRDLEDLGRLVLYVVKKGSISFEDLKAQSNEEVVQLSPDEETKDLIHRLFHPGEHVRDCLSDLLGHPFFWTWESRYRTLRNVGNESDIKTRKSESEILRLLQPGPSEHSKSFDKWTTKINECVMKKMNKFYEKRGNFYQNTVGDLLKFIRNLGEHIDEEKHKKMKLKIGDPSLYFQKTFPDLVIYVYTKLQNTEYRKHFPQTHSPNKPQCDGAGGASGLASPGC
In short: (§1)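 RNase L incubated with 2-5A or activator, with or without the cross-linker dimethyl suberimidate. Oligomeric state (monomer vs dimer) read by SDS/PAGE and Western blot probed with anti-RNase L monoclonal antibody.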

[2] = target: T1, 2-5A-dependent ribonuclease (Homo sapiens); experiment: Activation of human recombinant RNase L assessed as cleavage of FRET RNA probe at 15 mins
In short: (§2)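 Baculovirus-expressed, FPLC-purified recombinant human RNase L (25 nM) with 100 nM 36-nt 6-FAM/BHQ-1 FRET RNA probe (Km 75 nM) in cleavage buffer: 25 mM Tris·HCl pH 7.4, 100 mM KCl, 10 mM MgCl2, 50 μM ATP, 7 mM 2-mercaptoethanol. 22°C up to 2 h; fluorescence ex 485/em 535 nm. Compounds delivered from DMSO stocks; rescreened without RNase L to remove false positives.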

[3] = target: T1, 2-5A-dependent ribonuclease (Homo sapiens); experiment: Activation of human recombinant RNase L assessed as cleavage of p32-labelled RNA molecule at 25 uM after 30 mins
[4] = target: T2, 2-5A-dependent ribonuclease (Homo sapiens, UniProt Q05823); experiment: Activation of human recombinant Rnase L assessed as cleavage of FRET RNA probe; in short: as §2
T2 sequence (Q05823 whole entry): T1 sequence (whole entry)

[5] = target: T2, 2-5A-dependent ribonuclease; experiment: Displacement of 5'-phosphorylated, 2',5'-oligoadenylate from human recombinant RNase L assessed as decrease in resonance by surface plasma resonance
In short: (§3)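 Biotinylated 2-5A immobilized on streptavidin biosensor chips; 10 nM RNase L with varying activator concentrations passed over the chip. Response units recorded over time, and maximum response at equilibrium (Rmax) fitted against concentration by global fit.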

[6] = target: T1, 2-5A-dependent ribonuclease (Homo sapiens); experiment: Activation of human recombinant RNaseL at 40 uM assessed as cleavage of FRET RNA probe; in short: as §2
[7] = target: T1, 2-5A-dependent ribonuclease (Homo sapiens); experiment: Induction of dimerization of human RNaseL at 3 to 12 uM assessed by Western blotting; in short: as §1
[8] = system: Encephalomyocarditis virus; experiment: Antiviral activity against encephalomyocarditis virus in wild type mouse fibroblasts assessed as reduction in viral growth; format: functional
In short: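 SV40 T antigen-transformed wild-type mouse embryonic fibroblasts were grown in RPMI 1640 with 10% FBS and seeded at 2.5 × 10⁵ cells/well. After 1 h, cells were infected with EMCV strain K (MOI 0.5) in serum-free medium for 1 h, washed with PBS, then fed complete medium containing varied compound amounts. At 12 h, titres were measured by plaque assay on L929 cells, in triplicate.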

XMRV = experiment: Antiviral activity against human retrovirus XMRV in human DU145 cells assessed as suppression of infection; format: functional, cell-based; conditions: Xenotropic MuLV-related virus; DU-145
In short: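 DU145 cells infected with XMRV for 3 h in FBS-free RPMI 1640 containing 8 μg/ml polybrene, then washed. Treated in triplicate with compound in fresh complete RPMI for 2 d. Reverse transcriptase activity measured in supernatants.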

Human respirovirus 3 [9] = experiment: Antiviral activity against human parainfluenza virus3 in HeLaM cells expressing RNaseL R667A mutant […]; format: functional
In short: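 HeLa M cells expressing R667A RNase L cDNA were grown in DMEM with 10% FBS. They were infected with HPIV3/GFP (MOI 1.0) in serum-free medium for 90 min, washed with PBS, then given complete medium with varied compound amounts. At 24 h, virus was harvested by two freeze–thaw cycles and titred by plaque assay on CV1 cells, in triplicate.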

Human respirovirus 3 [10] = experiment: Antiviral activity against human parainfluenza virus3 in HeLaS cells expressing wild type RNaseL after 24 hrs by GFP reporter assay; format: functional
In short: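 HeLa S cells, with endogenous wild-type RNase L, were infected with HPIV3/GFP at MOI 1.0. After 90 min, medium was removed and cells were washed twice with PBS. Cells were then incubated in complete medium without compound or with 10, 50 or 100 μM compound. GFP fluorescence was imaged by fluorescence microscopy at 24 h post-infection.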

[11] = Cytotoxicity against mouse fibroblast assessed as reduction of cell viability upto 50 uM; format: cell-based
In short: (§4)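 SV40-transformed mouse embryonic fibroblasts or HeLa S cells (10^4/well) treated with compound up to 50 μM for 24 h. MTS reagent added for 3 h at 37°C; absorbance read at 490 nm. Triplicate, with SDs.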

HeLaS = experiment: Cytotoxicity against of human HeLaS cells assessed as reduction of cell viability upto 50 uM; format: functional, cell-based; in short: as §4
Respirovirus muris = experiment: Antiviral activity against sendai virus in HeLaS cell assessed as suppression of infection; format: functional, organism-based
In short: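 HeLa S cells infected with Sendai virus (Cantell), 20 HA units/ml, in serum-free medium for 90 min. Cells washed and given complete medium with compound doses. Supernatant collected at 24 h; viral genomic RNA quantified by real-time RT-PCR; triplicate.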

Human respirovirus 3 [12] = experiment: Antiviral activity against human parainfluenza virus3 in HeLaM cells expressing wild type RNaseL by plaque assay
[13] = target: T2, 2-5A-dependent ribonuclease; experiment: Binding affinity to human recombinant RNase L; in short: as §3

Activity [1]: Active
Activity [2]: Active
Activity [3]: Active
Compound: Nc1ncnc2c1ncn2[C@@H]1O[C@H](COP(=O)(O)O[C@@H]2[C@H](O)[C@@H](COP(=O)(O)O[C@@H]3[C@H](O)[C@@H](COP(=O)(O)OP(=O)(O)OP(=O)(O)O)O[C@H]3n3cnc4c(N)ncnc43)O[C@H]2n2cnc3c(N)ncnc32)[C@@H](O)[C@H]1O

EC50 [4]: 49 µM
Compound: CCOC(=O)C1=C(Nc2ccc(Cl)cc2)S/C(=C\c2cccc(O)c2)C1=O

EC50 [4]: 49 µM
Compound: Cc1ccc(NC2=NC(=O)/C(=C/c3cccc(O)c3)S2)c(Cl)c1

Compound: O=c1[nH]c(-c2cccc(O)c2)nc2sc3c(c12)CCCC3
Kd [5]: 12 µM
Activity [6]: Active
EC50 [4]: 22 µM
Activity [7]: Active
Activity [8]: 7
Activity (XMRV): Active
Activity (Human respirovirus 3 [9]): <2
Activity (Human respirovirus 3 [10]): 5
Activity [11]: Not Active
Activity (HeLaS): inactive
Activity (Respirovirus muris): Active
Activity [3]: Active
Activity (Human respirovirus 3 [12]): Active

EC50 [4]: 79 µM
Compound: CC(=O)c1ccc(NC(=S)NC(NC(=O)Cc2ccccc2)C(Cl)(Cl)Cl)cc1 (stereo not drawn)

EC50 [4]: 99 µM
Compound: CCCCOC(=O)c1ccc(NC(=S)NC(NC(C)=O)C(Cl)(Cl)Cl)cc1 (stereo not drawn)

Compound: CCOC(=O)C1=C(Nc2ccccc2)S/C(=C\c2cccc(O)c2)C1=O
Kd [5]: 18 µM
Activity [6]: Active
EC50 [4]: 26 µM
Activity [1]: Active
Activity [7]: Active
Activity [8]: 7
Activity [11]: Not Active
Activity (HeLaS): inactive
Activity (Respirovirus muris): Active
Activity [3]: Active

EC50 [4]: 22 µM
Compound: O=c1[nH]c(-c2cccc([N+](=O)[O-])c2)nc2sc3c(c12)CCCC3

EC50 [4]: 50 µM
Compound: Cc1c(Cl)cccc1NC1=NC(=O)/C(=C/c2ccc([N+](=O)[O-])cc2)S1

EC50 [4]: 90 µM
Compound: CCCCOC(=O)c1ccc(NC(=S)NC(NC(=O)CC)C(Cl)(Cl)Cl)cc1 (stereo not drawn)

EC50 [4]: 48 µM
Compound: COc1ccc(Cl)cc1NC(=O)c1cc2c(C)nn(-c3ccccc3)c2s1

Kd [5]: 0.00022 µM
EC50 [4]: 0.0005 µM
Kd [13]: 0.04 nM
Compound: Nc1ncnc2c1ncn2[C@@H]1O[C@H](CO[P@](=O)(O)O[C@@H]2[C@H](O)[C@@H](CO[P@](=O)(O)O[C@@H]3[C@H](O)[C@@H](CO[P@](=O)(O)O[P@@](=O)(O)OP(=O)(O)O)O[C@H]3n3cnc4c(N)ncnc43)O[C@H]2n2cnc3c(N)ncnc32)[C@@H](O)[C@H]1O

EC50 [4]: 26 µM
Compound: O=c1[nH]c(-c2ccc(O)cc2)nc2sc3c(c12)CCCC3
